Experiments:
Mu-type opioid receptor [1] = molecular target: T1, Mu-type opioid receptor (Cavia porcellus, UniProt P97266); assay: (§1) Binding affinity to displace radioligand [3H]DAMGO on Opioid receptor mu 1 in guinea pig membranes.; type: cell membranes
[2] = molecular target: Kappa-type opioid receptor (Cavia porcellus, UniProt P41144); assay: Binding affinity to displace radioligand [3H]U-69593 on Opioid receptor kappa 1 in guinea pig membranes.; type: cell membranes
[3] = Inhibition of adenylyl cyclase activity in membranes of the human SH-SY5Y neuroblastoma cell line.; type: functional, cell-based; design: concentration or dose not given beside the values; conditions: concentration not given here
In short: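 SH-SY5Y membranes (50 µg protein) incubated 15 min at 30 °C with compound at 10 µM final. The mix held 20 mM HEPES pH 7.4, creatine phosphokinase/phosphocreatine, 1 mM phenanthroline, 60 µM IBMX, 0.1 mM GTP and 0.1 mM ATP. Stopped with perchloric acid and neutralized. cAMP measured by [3H]cAMP kit. Reported as % inhibition of basal activity, duplicate, repeated at least three times.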

Mu-type opioid receptor [4] = molecular target: T1, Mu-type opioid receptor; assay: as §1; type: cell membranes; remark: listed apart in the source
In short: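 Guinea pig brain membranes (500 µg protein) incubated with 12 concentrations of compound and 0.25 nM [3H]DAMGO in 50 mM Tris-HCl pH 7.5, 25 °C, 60 min. Nonspecific binding with 10 µM naloxone. Filtration, washes in cold Tris, scintillation counting. IC50 by log-probit least-squares fit, converted to Ki (Cheng-Prusoff). At least three experiments in triplicate, mean ± SE.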

[5] = Binding affinity to displace radioligand [3H]naltrindole on Opioid receptor delta 1 in guinea pig membranes.

T1 sequence (P97266 whole entry): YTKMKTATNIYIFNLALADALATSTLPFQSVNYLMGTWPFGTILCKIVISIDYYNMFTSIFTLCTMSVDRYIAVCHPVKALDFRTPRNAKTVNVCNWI
Kappa-type opioid receptor, sequence (P41144 whole entry): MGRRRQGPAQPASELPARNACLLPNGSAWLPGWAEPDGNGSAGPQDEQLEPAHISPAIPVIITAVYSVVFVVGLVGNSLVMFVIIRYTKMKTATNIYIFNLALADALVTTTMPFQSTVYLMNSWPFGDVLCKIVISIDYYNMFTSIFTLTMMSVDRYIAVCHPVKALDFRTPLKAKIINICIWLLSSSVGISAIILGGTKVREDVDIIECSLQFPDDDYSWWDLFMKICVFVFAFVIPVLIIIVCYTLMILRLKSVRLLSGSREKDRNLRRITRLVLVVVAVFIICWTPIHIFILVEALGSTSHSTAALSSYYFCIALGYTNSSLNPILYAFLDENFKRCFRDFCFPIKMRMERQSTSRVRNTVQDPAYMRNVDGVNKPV

Row | Structure (SMILES) | Ki (Mu-type opioid receptor [1]) [nM] | Ki [2] [nM] | inhibition [3] [%] | Ki (Mu-type opioid receptor [4]) [nM] | Ki [5] [nM]
1 | C[C@H]1[C@H]2Cc3ccc(N)cc3[C@@]1(C)CCN2CC1CC1 | 1.8 | 1.2 | – | – | –
2 | C[C@@H](NC(=O)[C@@H](N)Cc1ccc(O)cc1)C(=O)NCC(=O)N(C)[C@@H](Cc1ccccc1)C(=O)NCCO | – | – | 58 | – | –
3 | CN1CC[C@]23c4c5ccc(Nc6ccccc6)c4O[C@H]2[C@@H](O)C=C[C@H]3[C@H]1C5 | 59 | 240 | 44 | – | –
4 | CN1CC[C@]23c4c5ccc(N)c4O[C@H]2[C@@H](O)C=C[C@H]3[C@H]1C5 | – | 740 | 26 | 53 | –
5 | CN1CC[C@]23c4c5ccc(NCc6ccccc6)c4O[C@H]2[C@@H](O)C=C[C@H]3[C@H]1C5 | 33 | 3400 | 17 | – | –
6 | CN(C)c1ccc2c3c1O[C@H]1[C@@H](O)C=C[C@H]4[C@@H](C2)N(C)CC[C@@]341 | 240 | 290 | 13 | – | –
7 | CNc1ccc2c3c1O[C@H]1[C@@H](O)C=C[C@H]4[C@@H](C2)N(C)CC[C@@]341 | 63 | 2800 | 29 | – | –
8 | C[C@H]1[C@H]2Cc3ccc(Nc4ccccc4)cc3[C@@]1(C)CCN2CC1CC1 | – | – | – | – | 5.2
